Source: PubChem
FN deposit inh – fibronectin deposition inhibition; AH1F fibroblasts, Alexa488-fibronectin deposition fluorescence, overnight; inhibition, % at 12.6 µM; 0.086% of 350,000 active;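 active means mean inhibition across replicates of 30% or more, regardless of how many single replicates reach that level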;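 further: positive control wells lacked labelled fibronectin entirely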
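Material: AH1F fibroblasts assembling fluorescent fibronectin matrix; amount: 10000 AH1F cells/well; medium: DMEM, 2% serum; reagent: Alexa488-fibronectin, 24 nM final in well; dosing: single compound dose, delivered by pin transfer; incubation: 1 h adhesion, overnight exposure; detection: fluorescence after three HBSS washes, excitation 485 nm, emission 525 nm; measure: fibronectin deposition inhibition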
EWS-Fli inh – blocks EWS/Fli oncoprotein-driven transcription | A673 NR0B1-luciferase reporter, viability-normalised | inhibition, % at 12.6 µM | 0.67% of 350,000 active | AID 651661;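 active means mean inhibition of at least 50% after viability correction, with every replicate also passing that limit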;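 further: firefly luciferase signal divided by Alamar Blue viability fluorescence both relative to DMSO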
Env fusion inh – inhibitors of HIV Env-mediated cell fusion; inhibition, % at 12.3 µM; 1.1% of 360,000 active; HeLa-JRFL Env/CEM21 cell fusion, luciferase;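 active means mean replicate inhibition score of at least 50 and every replicate individually at or above 50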;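 further: 0% = plate neutral controls and 100% = maraviroc near 300 nM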
PAX8 reporter – lowers PAX8-driven luciferase in RMG-I cells; inhibition, % at 12.6 µM; 1.2% of 360,000 active; RMG-I TPO-luciferase reporter, SteadyGlo, 24 h;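 active means mean replicate inhibition at least 60% with every replicate also reaching 60%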;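 further: luciferase light reporting Pax8 driven TPO promoter activity; plate controls were median of neutral control wells for no effect and mitoxantrone controls for full effect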
FGF22 binding-1 – binders of recombinant human FGF22 by thermal shift. Q9HCT0. SYPRO orange fluorescence; percent of sucrose octasulfate shift, DMSO zero. activity (Tm shift, normalised), % at 9.99 µM. 1.5% of 340,000 active;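 active means mean Tm shift, scaled 0 neutral to 100 positive control, at about 1.3% or above, every replicate too, limit read from the data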
Target sequence (Q9HCT0 whole entry, looked up): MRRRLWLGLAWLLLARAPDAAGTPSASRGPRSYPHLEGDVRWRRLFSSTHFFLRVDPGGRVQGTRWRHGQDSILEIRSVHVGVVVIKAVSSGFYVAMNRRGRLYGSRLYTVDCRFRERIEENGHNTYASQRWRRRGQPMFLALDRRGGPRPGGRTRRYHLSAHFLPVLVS
PGC1a acetyl inh – PGC1a acetylation modulation, inhibitor mode; U2OS PGC1a acetylation, AlphaScreen anti-acetyl-lysine; with virally co-expressed GCN5 acetyltransferase; inhibition, % at 15.6 µM; 0.17% of 350,000 active;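 active means every replicate shows inhibition of at least 40%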;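 further: 0% = neutral control wells and 100% = positive control wells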
FGF22 binding-2 – binds human FGF22 shifting its melting temperature. shares compounds with FGF22 binding-1. recombinant FGF22 thermal shift, SYPRO orange fluorescence. thermal shift activity, °C (ΔTm) at 38 µM. 2% of 1,000 active. AID 720646;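 active means fitted rise in melting shift crosses a set limit at or below the top valid dose tested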
TSA no protein – compound-only SYPRO artifact for FGF22 binders. shares compounds with FGF22 binding-1. compound-only SYPRO orange thermal shift counter-screen, no protein. AC50, µM (highest dose often 38 µM). 2% of 1,000 active. AID 743019;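 active means rising signal whose fitted curve reaches the 0.54 level within the top valid dose, showing a melting point, actives reach about 13 µM in these data; inactive means the rest, including activity in the opposite direction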; further: value is where the raw curve crosses a fixed level and not half-maximal
Numbers without * were called inactive; i = inactive; · = no result shown; ! = a repeat was not active; [ ] = remark or other dose. Compounds with a hit are over-represented: about 3.1% of the library has one in this group of screens.

SMILES	FN deposit inh	EWS-Fli inh	Env fusion inh	PAX8 reporter	FGF22 binding-1	PGC1a acetyl inh	FGF22 binding-2	TSA no protein
CCOc1cc(C=NNC(=O)c2cccc(S(=O)(=O)N3CCCC3)c2)ccc1O	-2	4	·	5	2.4*	-3	0.52	i
O=C(C[C@H]1CC[C@H]2[C@@H](COC[C@H](O)CN2Cc2nccs2)O1)NCc1ccccc1F	1	-3	·	4	1.6*	-1	0.099[42 µM]	i
CC(C)CC#Cc1cnc2c(c1)C(=O)N([C@@H](C)CO)C[C@H](C)[C@@H](CN(C)Cc1ccccn1)O2	0	5	11[16.7 µM]	·	1.6*	-14	0.1	i
O=C(CCc1ccc(S(=O)(=O)N2CCOCC2)cc1)Nc1ccccc1F	2	9	·	-7	1.5*	9	0.14	i
Cc1sc2nc(CSCC(=O)Nc3ccc(C(F)(F)F)cc3)[nH]c(=O)c2c1C	-4	5	78*	-8	0	·	·	·
C[C@@H]1CCCCO[C@H](CN(C)Cc2ccc(C(F)(F)F)cc2)[C@@H](C)CN([C@@H](C)CO)C(=O)c2cc(NC(=O)CCCN(C)C)ccc2O1	·	13	-27[16.7 µM]	·	0	6	·	·
CC(=O)Nc1ccc(NC(=O)CSc2nc3ccccc3c(=O)n2CCCN2CCOCC2)cc1	-6	-13	15	8	-1	-7	·	·
CC(C)N(Cc1ccccc1)C(=O)COC(=O)C1CCN(c2ccc(C(F)(F)F)cn2)CC1	12	-1	12	14	1.5*	·	-0.009	i
COCC(=O)N(C)C[C@H]1Oc2ncc(C#Cc3ccccc3)cc2C(=O)N([C@@H](C)CO)C[C@@H]1C	2	-12	0[16.7 µM]	·	0	-2	·	·
Cc1cc(C)cc(C(=O)NCC(=O)N2CCN(c3cccc(Cl)c3)CC2)c1	1	25	0	33	37*	·	0.15	i
COc1ccc(C2CC(c3ccccc3)=NN2C(=O)c2ccc(F)cc2)cc1 (stereo unspecified)	·	-8	-23	7	0	5	·	·
C[C@H](CO)N1C[C@H](C)[C@H](CN(C)C(=O)Nc2ccc3c(c2)OCO3)Oc2cc(C3=CCCCC3)ccc2S1(=O)=O	·	0	·	10	1.6*	-17	-0.031	11µM*
CCOC(=O)c1c(N)sc(C(=O)Nc2ccccc2)c1C	·	-28	-131	-147	2.9*	-3	-0.18	i
O=C(CSc1nc2ccccc2c(=O)n1CCCN1CCOCC1)Nc1ccc(F)c(Cl)c1	7	3	71*	24	0	0	·	·
COc1ccc(CCNS(=O)(=O)CCNC(=O)c2ccc3c(c2)OCO3)cc1	1	-4	0	7	11*	·	0.08	i
O=C(Nc1ccccc1)N1C[C@@H]2[C@H](c3ccccc31)[C@@H](CO)N2C(=O)c1ccncc1	·	-27	·	-41	1	5	·	·
C[C@H]1CN([C@@H](C)CO)C(=O)c2cc(NC(=O)Nc3ccc(F)cc3)ccc2O[C@H]1CN(C)Cc1ccc(Cl)c(Cl)c1	·	-1	33[16.7 µM]	8	-1	8	·	·
CN(C)c1ccc2c(c1)[C@@H]1C[C@@H](CC(=O)NCc3ccc4c(c3)OCO4)O[C@@H](CO)[C@@H]1O2	·	-4	12[16.7 µM]	10	-1	-4	·	·
COc1cccc(-c2ccc([C@@H]3[C@H]4CN(C(=O)CN5CCOCC5)CC(=O)N4[C@H]3CO)cc2)c1	·	4	·	2	·	6	·	·
CN(c1ccc(OCC(=O)OCC(=O)Nc2ccc(F)cc2)cc1)S(=O)(=O)c1ccc(Cl)cc1	-1	5	-26	-25	0	5	·	·
C/C=C/c1cnc2c(c1)C(=O)N([C@@H](C)CO)C[C@H](C)[C@@H](CN(C)C(=O)c1ccc3c(c1)OCO3)O2	0	6	-11[16.7 µM]	·	2.6*	-3	0.17	i
Cc1ccccc1/C=C/c1cc[n+](C)cc1	7	-7	15	5	0	-11	·	·
CO[C@H](CN(C)Cc1ccc2c(c1)OCO2)[C@@H](C)CN(C(=O)Nc1ccc(F)cc1)[C@H](C)CO	4	-7	·	·	0	3	·	·
COc1ccc(NC(=O)Nc2ccc3c(c2)C(=O)N([C@@H](C)CO)C[C@H](C)[C@@H](CN(C)Cc2ccc(Cl)c(Cl)c2)OCCCC[C@@H](C)O3)cc1	·	3	14[16.7 µM]	34	0	5	·	·
CC(C)NC(=O)N[C@@H]1CC[C@@H](CCn2cc(-c3ccc(F)cc3)nn2)O[C@H]1CO	·	-35	-2[16.7 µM]	-58	0	4	·	·
SMILES	FN deposit inh	EWS-Fli inh	Env fusion inh	PAX8 reporter	FGF22 binding-1	PGC1a acetyl inh	FGF22 binding-2	TSA no protein
C[C@@H]1CN([C@@H](C)CO)C(=O)c2cc(NC(=O)NC3CCCCC3)ccc2O[C@@H](C)CCCCO[C@H]1CN(C)C(=O)Nc1ccccc1	-1	-1	-68[16.7 µM]	-13	·	0	·	·
CC(=O)Cc1nsc(NC(=O)c2ccc(Br)o2)n1	·	1	·	·	0	-7	·	·
CS(=O)(=O)N1CC(=O)N2[C@H](CO)[C@@H](c3ccc(C#CCc4ccccc4)cc3)[C@H]2C1	·	-8	·	-2	1.3*	4	0.098	i
CC1=C2[C@@H](c3ccccc3)OB(O)C[C@@H]2n2c(=O)n(-c3ccccc3)c(=O)n2C1	·	14	1[16.7 µM]	-16	1.3*	-22	-0.18	i
O=C(NCC(=O)N(CC1CCCO1)C(C(=O)NC1CCCCC1)c1cccnc1)c1cccs1 (stereo unspecified)	6	2	-3	12	18*	·	0.14	i
C[C@@H]1CN([C@@H](C)CO)C(=O)CCCn2nncc2CO[C@@H]1CN(C)S(=O)(=O)c1ccc(F)cc1	7	-10	·	-1	1.3*!	11	0.058[42 µM]	i
CC(=O)N1[C@@H]2c3ccc(C4=CCCC4)c(=O)n3C[C@H]1[C@H](CO)[C@H]2C(=O)N[C@@H](C)c1ccccc1	·	0	·	·	·	·	·	·
CC1(c2ccc3ccccc3c2)NC(=O)N(CC(=O)Nc2ncccc2O)C1=O (stereo unspecified)	1	-3	·	3	1.7*	·	0.14	i
CN(C)C(=O)c1cc(C(=O)c2ccccc2Br)c[nH]1	1	-12	-35	23	0	-2	·	·
NC(=O)c1ccsc1NC(=O)COC(=O)Cc1c[nH]c2ccccc12	-5	9	·	24	1.8*	1	·	i
CCCC#Cc1ccc2c(c1)[C@@H]1[C@@H](CCN1S(=O)(=O)c1ccc(C)cc1)[C@@H](CO)N2C	15	2	·	-36	-1	-3	·	·
Cc1nc(Oc2ccccc2)c2ccsc2n1	-1	1	-12	-9	1.4*	5	-0.015	i
C=CCC(=O)NC1CC(C)(C)Cc2c1cnn2-c1ccccc1C (stereo unspecified)	-9	-2	1	3	0	·	·	·
COc1ccc(-c2cn(CC[C@@H]3CC[C@@H](NC(=O)Nc4ccc(F)cc4)[C@H](CO)O3)nn2)cc1	-1	·	·	·	·	·	-0.17[42 µM]	i
